From ChEMBL document CHEMBL5385966, “Synthesis and biological evaluation of new naphthalimide-thiourea derivatives as potent antimicrobial agents active against multidrug-resistant Staphylococcus aureus and Mycobacterium tuberculosis” (RSC Med Chem, 2024)
In brackets after ≈: the same amount, converted by molar mass. Activity calls are given as the source filed them. The rule behind the calls is not given here.

Tests used:
Acinetobacter baumannii = assay: Antibacterial activity against Acinetobacter baumannii BAA 1605 assessed as bacterial growth inhibition incubated for 16 to 18 hrs by CLSI based antibiotic susceptibility testing method; type: functional, organism-based; conditions: time 16-18 hrs
Summary of the method: (§1)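 Broth microdilution in cation-adjusted Mueller-Hinton broth. Compounds were tested at […], with levofloxacin as reference and medium-only controls. Plates were incubated at 37 °C for 16-18 h. MIC was the lowest concentration with no visible growth; three independent determinations, each in duplicate.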

Staphylococcus aureus [1] = assay: Antibacterial activity against methicillin/ceftriaxone/meropenem-resistant Staphylococcus aureus NRS10192 clinical isolate assessed as bacterial growth inhibition incubated for 16 to 18 hrs by CLSI based antibiotic susceptibility testing method; type: functional; conditions: time 16-18 hrs; summary of the method: as §1
Staphylococcus aureus [2] = assay: Antibacterial activity against Staphylococcus aureus ATCC 29213 assessed as bacterial growth inhibition incubated for 16 to 18 hrs by CLSI based antibiotic susceptibility testing method; type: functional; conditions: time 16-18 hrs; summary of the method: as §1
Staphylococcus aureus [3] = assay: Antibacterial activity against methicillin/ceftriaxone/meropenem-resistant Staphylococcus aureus NRS10191 clinical isolate assessed as bacterial growth inhibition incubated for 16 to 18 hrs by CLSI based antibiotic susceptibility testing method; type: functional; conditions: time 16-18 hrs; summary of the method: as §1
[4] = tested on: Mycobacterium tuberculosis; assay: Antimycobacterial activity against Mycobacterium tuberculosis H37Rv ATCC 27294 assessed as bacterial growth inhibition incubated for 7 days by resazurin dye based broth microdilution method; type: functional; conditions: H37Rv ATCC 27294, 168 h, time 7 day
Summary of the method: (§2)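 Broth microdilution in Middlebrook 7H9 with 10% ADC-Tween-80 (0.2% glycerol, 0.05% Tween-80), inoculum ~10⁶ cfu/mL. Compounds came from 10 mg/mL DMSO stocks and were tested as two-fold serial dilutions at 37 °C, 7 days for M. tuberculosis H37Rv and 72 h for NTM. Growth was read visually with PrestoBlue resazurin dye; MIC was the lowest concentration preventing growth. Triplicate determinations, each in duplicate.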

Klebsiella pneumoniae = assay: Antibacterial activity against Klebsiella pneumoniae BAA 1705 assessed as bacterial growth inhibition incubated for 16 to 18 hrs by CLSI based antibiotic susceptibility testing method; type: functional, organism-based; conditions: time 16-18 hrs; summary of the method: as §1
Staphylococcus aureus [5] = assay: Antibacterial activity against methicillin-sensitive Staphylococcus aureus ATCC 29213 clinical isolate assessed as bacterial growth inhibition incubated for 16 to 18 hrs by CLSI based antibiotic susceptibility testing method; type: functional; conditions: time 16-18 hrs; summary of the method: as §1
Mycobacteroides chelonae = assay: Antimycobacterial activity against Mycobacteroides chelonae ATCC 35752 assessed as bacterial growth inhibition incubated for 72 hrs by resazurin dye based broth microdilution method; type: functional, organism-based; summary of the method: as §2
Staphylococcus aureus [6] = assay: Antibacterial activity against methicillin/ceftriaxone/meropenem/gentamycin/linezolid-resistant Staphylococcus aureus NRS10100 clinical isolate assessed as bacterial growth inhibition incubated for 16 to 18 hrs by CLSI based antibiotic susceptibility testing method; type: functional; conditions: time 16-18 hrs; summary of the method: as §1
Staphylococcus aureus [7] = assay: Bactericidal activity against Staphylococcus aureus ATCC 29213 assessed as reduction in remnant bacterial cells measured for 24 hrs by time-kill assay; type: functional, organism-based
Summary of the method: (§3)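 Time-kill assay: S. aureus ATCC 29213 at ~10⁶ cfu/mL in MHB, exposed to 1X and 10X MIC at 37 °C, in triplicate. Samples taken at 0, 1, 6 and 24 h were serially diluted in PBS and plated on TSA for 18-20 h at 37 °C. Surviving cfu/mL were counted against untreated controls.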

Staphylococcus aureus [8] = assay: Antibacterial activity against methicillin/ceftriaxone/meropenem-resistant Staphylococcus aureus NRS10198 clinical isolate assessed as bacterial growth inhibition incubated for 16 to 18 hrs by CLSI based antibiotic susceptibility testing method; type: functional; conditions: time 16-18 hrs; summary of the method: as §1
Escherichia coli = assay: Antibacterial activity against Escherichia coli ATCC 25922 assessed as bacterial growth inhibition incubated for 16 to 18 hrs by CLSI based antibiotic susceptibility testing method; type: functional, organism-based; conditions: time 16-18 hrs; summary of the method: as §1
Staphylococcus aureus [9] = assay: Antibacterial activity against methicillin/ceftriaxone-resistant Staphylococcus aureus NRS10194 clinical isolate assessed as bacterial growth inhibition incubated for 16 to 18 hrs by CLSI based antibiotic susceptibility testing method; type: functional; conditions: time 16-18 hrs; summary of the method: as §1
[10] = Selectivity index, ratio of CC50 for African green monkey Vero cells to MIC for Staphylococcus aureus ATCC 29213; type: toxicity, cell-based; conditions: read-out: Selectivity Index
Staphylococcus aureus [11] = assay: Bactericidal activity against Staphylococcus aureus ATCC 29213 assessed as reduction in remnant bacterial cells at 10 times MIC measured for 24 hrs by time-kill assay; type: functional; summary of the method: as §3
Staphylococcus aureus [12] = assay: Antibacterial activity against methicillin/ceftriaxone/meropenem/gentamycin/linezolid-resistant Staphylococcus aureus NRS10119 clinical isolate assessed as bacterial growth inhibition incubated for 16 to 18 hrs by CLSI based antibiotic susceptibility testing method; type: functional; conditions: time 16-18 hrs; summary of the method: as §1
Pseudomonas aeruginosa = assay: Antibacterial activity against Pseudomonas aeruginosa ATCC 27853 assessed as bacterial growth inhibition incubated for 16 to 18 hrs by CLSI based antibiotic susceptibility testing method; type: functional, organism-based; conditions: time 16-18 hrs; summary of the method: as §1
[13] = tested on: Mycolicibacterium fortuitum; assay: Antimycobacterial activity against Mycobacterium fortuitum ATCC 6841 assessed as bacterial growth inhibition incubated for 72 hrs by resazurin dye based broth microdilution method; type: functional, organism-based; summary of the method: as §2
Staphylococcus aureus [14] = assay: Antibacterial activity against methicillin/ceftriaxone/meropenem-resistant Staphylococcus aureus NRS10186 clinical isolate assessed as bacterial growth inhibition incubated for 16 to 18 hrs by CLSI based antibiotic susceptibility testing method; type: functional; conditions: time 16-18 hrs; summary of the method: as §1
Staphylococcus aureus [15] = assay: Antibacterial activity against methicillin/ceftriaxone/meropenem/vancomycin/teicoplanin-resistant Staphylococcus aureus VRS12 clinical isolate assessed as bacterial growth inhibition incubated for 16 to 18 hrs by CLSI based antibiotic susceptibility testing method; type: functional; conditions: time 16-18 hrs; summary of the method: as §1
Staphylococcus aureus [16] = assay: Antibacterial activity against methicillin/ceftriaxone/meropenem-resistant Staphylococcus aureus NRS10193 clinical isolate assessed as bacterial growth inhibition incubated for 16 to 18 hrs by CLSI based antibiotic susceptibility testing method; type: functional; conditions: time 16-18 hrs; summary of the method: as §1
Staphylococcus aureus [17] = assay: Antibacterial activity against methicillin/ceftriaxone/meropenem-resistant Staphylococcus aureus NRS10129 clinical isolate assessed as bacterial growth inhibition incubated for 16 to 18 hrs by CLSI based antibiotic susceptibility testing method; type: functional; conditions: time 16-18 hrs; summary of the method: as §1
Staphylococcus aureus [18] = assay: Antibacterial activity against methicillin/ceftriaxone/meropenem/gentamycin/vancomycin/teicoplanin-resistant Staphylococcus aureus VRS1 clinical isolate assessed as bacterial growth inhibition incubated for 16 to 18 hrs by CLSI based antibiotic susceptibility testing method; type: functional; conditions: time 16-18 hrs; summary of the method: as §1
[19] = Cytotoxicity against African green monkey Vero cells by MTT assay; type: toxicity, cell-based; conditions: chlorocebus sabaeus
Summary of the method: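 Vero cells were seeded at ~10³ per well at 37 °C, 5% CO2. After 24 h, compounds were added at 5-100 mg/L for 72 h. […] was added for 4 h, formazan was dissolved in DMSO and read at 540 nm. CC50 was taken as the lowest concentration reducing viability by 50%; doxorubicin was the positive control; triplicate.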

Staphylococcus aureus [20] = assay: Antibacterial activity against methicillin/ceftriaxone/meropenem/vancomycin/teicoplanin-resistant Staphylococcus aureus VRS4 clinical isolate assessed as bacterial growth inhibition incubated for 16 to 18 hrs by CLSI based antibiotic susceptibility testing method; type: functional; conditions: time 16-18 hrs; summary of the method: as §1
[21] = tested on: Mycobacteroides abscessus; assay: Antimycobacterial activity against Mycobacterium abscessus ATCC 19977 assessed as bacterial growth inhibition incubated for 72 hrs by resazurin dye based broth microdilution method; type: functional, organism-based; summary of the method: as §2
Staphylococcus aureus [22] = assay: Antimicrobial activity against Staphylococcus aureus assessed as microbial growth inhibition; type: functional

SMILES: O=C(CN1C(=O)c2cccc3cccc(c23)C1=O)N1CCC(NC(=S)NC2CCCC2)CC1
- growth inhibition (GI) (Acinetobacter baumannii): inactive
- MIC (Staphylococcus aureus [1]): 0.06 mg/L (≈ 0.129 µM)
- MIC (Staphylococcus aureus [2]): 0.031 mg/L (≈ 0.0667 µM)
- MIC (Staphylococcus aureus [3]): 0.06 mg/L (≈ 0.129 µM)
- MIC [4]: > 64 mg/L
- growth inhibition (GI) (Klebsiella pneumoniae): inactive
- MIC (Staphylococcus aureus [5]): 0.06 mg/L (≈ 0.129 µM)
- growth inhibition (GI) (Mycobacteroides chelonae): inactive
- MIC (Staphylococcus aureus [6]): 0.06 mg/L (≈ 0.129 µM)
- Activity (Staphylococcus aureus [7]): Dose-Dependent Effect
- MIC (Staphylococcus aureus [8]): 0.06 mg/L (≈ 0.129 µM)
- growth inhibition (GI) (Escherichia coli): inactive
- MIC (Staphylococcus aureus [9]): 0.06 mg/L (≈ 0.129 µM)
- selectivity ratio [10]: > 3200
- Activity (Staphylococcus aureus [11]): ~5 log10CFU/ml
- MIC (Staphylococcus aureus [12]): 0.06 mg/L (≈ 0.129 µM)
- growth inhibition (GI) (Pseudomonas aeruginosa): inactive
- growth inhibition (GI) [13]: inactive
- MIC (Staphylococcus aureus [14]): 0.06 mg/L (≈ 0.129 µM)
- MIC (Staphylococcus aureus [15]): 0.06 mg/L (≈ 0.129 µM)
- MIC (Staphylococcus aureus [16]): 0.06 mg/L (≈ 0.129 µM)
- MIC (Staphylococcus aureus [17]): 0.06 mg/L (≈ 0.129 µM)
- MIC (Staphylococcus aureus [18]): 0.06 mg/L (≈ 0.129 µM)
- CC50 [19]: > 100 mg/L
- MIC (Staphylococcus aureus [20]): 0.06 mg/L (≈ 0.129 µM)
- growth inhibition (GI) [21]: inactive

SMILES: CCCCCc1nnc(NC(=S)NS(=O)(=O)c2ccc(C)cc2)s1
- MIC (Staphylococcus aureus [22]): 0.78 mg/L (≈ 2.03 µM)

SMILES: COc1ccc(-c2csc(NC(=S)N[C@@H]3O[C@H](COC(C)=O)[C@@H](OC(C)=O)[C@H](OC(C)=O)[C@H]3OC(C)=O)n2)cc1[N+](=O)[O-]
- MIC (Staphylococcus aureus [22]): 0.78 mg/L (≈ 1.22 µM)
